# In paper PMC6851555 (Diabetes, Obesity & Metabolism, 2019):
# Tests used:
# [1] = target: T1, PPARγ ligand-binding domain (LBD) (Homo sapiens, UniProt P37231); experiment: PPARγLBD-Gal4-luciferase reporter transactivation assay; type: cell-based; settings: 20 μmol/L GW9662, 10 μmol/L YR4-42; Figure 1H
# T1 sequence (P37231 204-505): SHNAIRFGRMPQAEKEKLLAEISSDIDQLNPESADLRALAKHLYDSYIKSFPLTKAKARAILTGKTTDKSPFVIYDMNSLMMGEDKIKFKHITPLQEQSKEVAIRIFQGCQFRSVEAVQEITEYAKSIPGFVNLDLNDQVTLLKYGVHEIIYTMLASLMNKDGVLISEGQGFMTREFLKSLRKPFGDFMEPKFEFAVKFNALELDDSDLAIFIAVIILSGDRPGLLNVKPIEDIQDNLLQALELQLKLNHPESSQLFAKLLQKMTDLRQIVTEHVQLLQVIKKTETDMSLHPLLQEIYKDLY
# DIO-C57BL/6J mice = experiment: In vivo pharmacological evaluation in diet-induced obese mice; set-up: species or system mouse; settings: YR4-42 50 mg/kg
# Procedure, shortened: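 Male C57BL/6J mice (6 weeks old) on 60%-fat diet for 10 weeks, continued throughout; 16-week-old DIO mice randomised, n = 12/group, gavaged 38 days with 0.5% CMC-Na vehicle, pioglitazone 25 mg/kg or test compound 50 mg/kg; chow-fed vehicle controls. Body weight every 2 days; insulin tolerance test day 14 (AUC); day 38 liver weighed, TG/TC/FFA by kits normalised to tissue weight; mean ± SEM.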
SMILES,effect of antagonist on PPARγ transactivation induced by YR4-42 [1],"hepatic TG, total cholesterol and FFA (DIO-C57BL/6J mice; 38th day, pioglitazone 25 mg/kg oral, Figure 3K-M)","body weight of DIO mice (DIO-C57BL/6J mice; oral gavage 38 days, pioglitazone 25 mg/kg, Figure 3A,B)"
O=C(Nc1ccccc1)c1cc([N+](=O)[O-])ccc1Cl [GW9662],inhibited,,
CCc1ccc(CCOc2ccc(CC3SC(=O)NC3=O)cc2)nc1 (stereo not drawn) [pioglitazone],,increased,further enhanced weight gain
